Results collected from several papers.
Each line is one published result; the experiments were not run side by side.

OCc1ccc(-c2nn(Cc3ccccc3)c3cccc(Cl)c23)o1
inhibition (RBE; cell growth or viability, ATP luminescence; 46 µM, 72 h): 86%

O=C(O)c1cn(C2CC2)c2cc(N3CCNCC3)c(F)cc2c1=O
inhibition zone (Escherichia coli; microbial growth, well diffusion; ATCC25922; 100 µg/mL): 35 mm

O=C(Nc1ccccc1/N=c1\cc(-c2ccc3c(c2)OCO3)oc2ccccc12)N1CCOCC1
inhibition (MDA-MB-468; cell growth or viability, CCK-8; 1 µM): -3.73%

CCCS(=O)(=O)Oc1ccc(C=NNC(=O)CSc2nc3c(C)cccc3c(=O)n2-c2ccccc2)cc1
inhibition zone (Staphylococcus aureus; microbial growth, well diffusion; MRSA; 20 µg/mL): 2 mm

CC1(C)S[C@@H]2[C@H](NC(=O)[C@H](N)c3ccccc3)C(=O)N2[C@H]1C(=O)O
MIC (Micrococcus luteus; microbial growth, broth dilution; ATCC4698): 1.35 µM

OCc1cnc(-c2nn(Cc3ccccc3)c3ccccc23)o1
inhibition (RBE; cell growth or viability, ATP luminescence; 46 µM, 72 h): 16%

NCCC(=O)Nc1ccccc1/N=c1\cc(-c2ccc3nc(N)oc3c2)oc2cc(O)ccc12
inhibition (MDA-MB-468; cell growth or viability, CCK-8; 1 µM): 10.5%

CC(=O)NC[C@H]1CN(c2ccc(N3CCOCC3)c(F)c2)C(=O)O1
MIC (Staphylococcus aureus; microbial growth, agar dilution; ATCC29213): 2 µg/mL
